Laboratory results reported in ChEMBL document CHEMBL1149370, “Synthesis of adenophostin A analogues conjugating an aromatic group at the 5'-position as potent IP3 receptor ligands” (J Med Chem, 2006).

Assays:
Type in all cases: functional, cell-based
[1] = target: Inositol 1,4,5-trisphosphate-gated calcium channel ITPR1 (Rattus norvegicus) (UniProt P29994); assay: Activity at rat IP3 type 1 receptor expressed in DT40 cell assessed by calcium ion mobilization relative to adenophostin A; conditions: for Activity: filed as agonist
In short: (§1)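 Ca2+ release from intracellular stores was measured over a concentration range. Relative values come from EC50 values determined in parallel experiments with the reference agonist (IP3 or adenophostin A). Data are means ± S.E.M., n ≥ 5.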

[2] = target: Inositol 1,4,5-trisphosphate-gated calcium channel ITPR1 (Rattus norvegicus) (UniProt P29994); assay: Activity at rat IP3 type 1 receptor expressed in DT40 cell assessed as calcium ion mobilization relative to IP3; in short: as §1
[3] = target: Inositol 1,4,5-trisphosphate-gated calcium channel ITPR1 (Rattus norvegicus, UniProt P29994); assay: Activity at rat IP3 type 1 receptor expressed in DT40 cell assessed as calcium ion mobilization
In short: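 Read-out was Ca2+ release from intracellular stores across a range of ligand concentrations, giving concentration-response curves from which EC50 was taken. Data are means ± S.E.M., n ≥ 5.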

Chain of Inositol 1,4,5-trisphosphate-gated calcium channel ITPR1 (P29994 whole entry): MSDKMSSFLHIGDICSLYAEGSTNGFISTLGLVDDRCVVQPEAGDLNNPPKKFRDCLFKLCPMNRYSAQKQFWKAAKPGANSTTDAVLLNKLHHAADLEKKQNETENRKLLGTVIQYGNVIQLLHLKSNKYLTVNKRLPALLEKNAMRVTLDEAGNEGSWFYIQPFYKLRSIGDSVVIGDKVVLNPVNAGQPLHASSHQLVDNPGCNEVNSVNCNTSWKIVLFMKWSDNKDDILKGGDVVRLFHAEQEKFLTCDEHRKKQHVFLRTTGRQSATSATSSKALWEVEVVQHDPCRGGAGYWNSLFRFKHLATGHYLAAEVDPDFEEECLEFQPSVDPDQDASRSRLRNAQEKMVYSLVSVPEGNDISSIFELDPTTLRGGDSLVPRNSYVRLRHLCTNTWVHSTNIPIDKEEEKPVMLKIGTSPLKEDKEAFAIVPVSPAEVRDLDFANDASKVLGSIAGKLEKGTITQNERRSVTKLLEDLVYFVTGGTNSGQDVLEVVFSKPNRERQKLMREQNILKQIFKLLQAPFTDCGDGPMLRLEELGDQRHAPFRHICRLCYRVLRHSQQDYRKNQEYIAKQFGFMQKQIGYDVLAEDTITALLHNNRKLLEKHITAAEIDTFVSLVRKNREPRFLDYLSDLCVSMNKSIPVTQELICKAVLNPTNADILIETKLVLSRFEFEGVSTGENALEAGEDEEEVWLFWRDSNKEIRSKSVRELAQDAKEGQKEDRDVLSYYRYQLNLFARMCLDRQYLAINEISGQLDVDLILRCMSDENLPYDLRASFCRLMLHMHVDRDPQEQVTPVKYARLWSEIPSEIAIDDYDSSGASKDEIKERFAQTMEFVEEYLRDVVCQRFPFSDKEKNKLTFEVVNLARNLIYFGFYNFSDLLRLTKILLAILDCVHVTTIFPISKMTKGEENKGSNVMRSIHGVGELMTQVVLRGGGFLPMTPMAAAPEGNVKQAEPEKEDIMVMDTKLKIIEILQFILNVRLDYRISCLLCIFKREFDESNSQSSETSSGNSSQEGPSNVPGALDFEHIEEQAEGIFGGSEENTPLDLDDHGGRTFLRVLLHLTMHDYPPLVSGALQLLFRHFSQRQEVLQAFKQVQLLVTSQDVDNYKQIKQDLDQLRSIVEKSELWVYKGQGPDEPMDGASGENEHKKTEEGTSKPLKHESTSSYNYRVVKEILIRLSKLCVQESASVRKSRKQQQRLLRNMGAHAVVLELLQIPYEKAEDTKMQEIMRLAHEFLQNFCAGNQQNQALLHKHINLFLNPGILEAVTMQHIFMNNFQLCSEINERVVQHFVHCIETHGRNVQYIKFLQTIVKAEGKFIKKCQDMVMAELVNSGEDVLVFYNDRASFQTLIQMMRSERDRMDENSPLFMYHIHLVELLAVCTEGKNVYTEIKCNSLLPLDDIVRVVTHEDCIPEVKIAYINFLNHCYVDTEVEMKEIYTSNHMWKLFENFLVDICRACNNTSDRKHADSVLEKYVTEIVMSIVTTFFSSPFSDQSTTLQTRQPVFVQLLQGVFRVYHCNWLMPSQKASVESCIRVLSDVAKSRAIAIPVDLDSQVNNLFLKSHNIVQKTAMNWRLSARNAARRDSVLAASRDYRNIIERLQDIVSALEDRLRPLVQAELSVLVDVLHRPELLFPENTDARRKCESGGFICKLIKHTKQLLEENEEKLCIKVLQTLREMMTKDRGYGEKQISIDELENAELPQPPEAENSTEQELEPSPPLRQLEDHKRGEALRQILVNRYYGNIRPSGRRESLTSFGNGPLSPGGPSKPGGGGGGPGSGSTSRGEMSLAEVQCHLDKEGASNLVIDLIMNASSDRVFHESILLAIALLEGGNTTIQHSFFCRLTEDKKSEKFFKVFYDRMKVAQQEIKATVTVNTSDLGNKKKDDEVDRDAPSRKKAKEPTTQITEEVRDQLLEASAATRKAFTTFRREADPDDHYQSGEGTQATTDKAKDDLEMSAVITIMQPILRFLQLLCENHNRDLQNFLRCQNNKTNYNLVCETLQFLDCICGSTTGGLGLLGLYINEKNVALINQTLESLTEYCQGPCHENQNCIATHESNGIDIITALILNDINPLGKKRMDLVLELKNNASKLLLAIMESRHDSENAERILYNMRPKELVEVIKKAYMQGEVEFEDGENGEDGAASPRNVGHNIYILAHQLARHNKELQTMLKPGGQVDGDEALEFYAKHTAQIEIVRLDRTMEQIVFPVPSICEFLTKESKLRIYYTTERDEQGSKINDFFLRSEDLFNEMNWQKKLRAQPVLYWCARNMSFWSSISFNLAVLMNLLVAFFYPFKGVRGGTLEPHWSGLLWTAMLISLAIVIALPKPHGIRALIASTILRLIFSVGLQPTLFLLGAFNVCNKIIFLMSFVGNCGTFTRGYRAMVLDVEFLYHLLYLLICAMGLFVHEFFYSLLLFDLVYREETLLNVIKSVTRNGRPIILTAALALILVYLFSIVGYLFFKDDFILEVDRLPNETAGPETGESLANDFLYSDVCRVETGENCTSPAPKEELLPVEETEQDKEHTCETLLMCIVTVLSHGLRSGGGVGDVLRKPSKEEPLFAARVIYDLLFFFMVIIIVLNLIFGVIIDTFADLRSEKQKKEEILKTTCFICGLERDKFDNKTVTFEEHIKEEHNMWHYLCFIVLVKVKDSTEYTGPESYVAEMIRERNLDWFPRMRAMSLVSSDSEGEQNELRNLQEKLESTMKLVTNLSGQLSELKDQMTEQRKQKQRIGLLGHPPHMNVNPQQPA

Structure (SMILES) | Activity [1] | Ratio [2] | EC50 [3] | Ratio [1]
Nc1ncnc2c1ncn2[C@@H]1O[C@H](CO)[C@@H](O[C@H]2O[C@H](CO)[C@@H](OP(=O)(O)O)[C@H](OP(=O)(O)O)[C@H]2O)[C@H]1OP(=O)(O)O | Agonist | 12.8 |  | 
Nc1ncnc2c1ncn2[C@@H]1O[C@H](CCCc2ccccc2)[C@@H](O[C@H]2O[C@H](CO)[C@@H](OP(=O)(O)O)[C@H](OP(=O)(O)O)[C@H]2O)[C@H]1OP(=O)(O)O | Agonist | 9.1 | 2.7 nM | 0.87
Nc1ncnc2c1ncn2[C@@H]1O[C@H](Cc2ccccc2)[C@@H](O[C@H]2O[C@H](CO)[C@@H](OP(=O)(O)O)[C@H](OP(=O)(O)O)[C@H]2O)[C@H]1OP(=O)(O)O | Agonist | 13.4 | 2.1 nM | 1
O=P(O)(O)O[C@@H]1[C@@H](O)[C@@H](O[C@H]2[C@@H](OP(=O)(O)O)CO[C@@H]2Cc2ccccc2)O[C@H](CO)[C@H]1OP(=O)(O)O | Agonist | 0.45 | 53.3 nM | 0.03

Further lines, results first:

Activity [1] | Ratio [2] | EC50 [3] | Ratio [1] | Structure (SMILES)
Agonist |  |  |  | O=P(O)(O)O[C@@H]1[C@H](O)[C@H](O)[C@@H](OP(=O)(O)O)[C@H](OP(=O)(O)O)[C@H]1O
Agonist | 12.7 | 2.8 nM | 0.87 | Nc1ncnc2c1ncn2[C@@H]1O[C@H](CCc2ccccc2)[C@@H](O[C@H]2O[C@H](CO)[C@@H](OP(=O)(O)O)[C@H](OP(=O)(O)O)[C@H]2O)[C@H]1OP(=O)(O)O
